C8 TRAIL sens – sensitizes caspase-8 expressing cells to TRAIL; NB7+C8 cells + TRAIL, ATPlite viability luminescence; inhibition (viability loss, TRAIL sensitization), % at 10 µM; 360,000 tested, 1% active;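 active = compounds causing at least 50% loss of cell viability in the single-dose screen, relative to plate controls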
FLuc inh counter – inhibits firefly luciferase, flagging false hits in luciferase inhibition screens; 200,000 tested, 1.5% active; inhibition, % at 10 µM; ATPLite firefly luciferase biochemical luminescence, 10 min; P08659;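 active = inhibition above about 50% when tested at 10 µM, limit read from the data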
Target sequence (P08659 whole entry, looked up): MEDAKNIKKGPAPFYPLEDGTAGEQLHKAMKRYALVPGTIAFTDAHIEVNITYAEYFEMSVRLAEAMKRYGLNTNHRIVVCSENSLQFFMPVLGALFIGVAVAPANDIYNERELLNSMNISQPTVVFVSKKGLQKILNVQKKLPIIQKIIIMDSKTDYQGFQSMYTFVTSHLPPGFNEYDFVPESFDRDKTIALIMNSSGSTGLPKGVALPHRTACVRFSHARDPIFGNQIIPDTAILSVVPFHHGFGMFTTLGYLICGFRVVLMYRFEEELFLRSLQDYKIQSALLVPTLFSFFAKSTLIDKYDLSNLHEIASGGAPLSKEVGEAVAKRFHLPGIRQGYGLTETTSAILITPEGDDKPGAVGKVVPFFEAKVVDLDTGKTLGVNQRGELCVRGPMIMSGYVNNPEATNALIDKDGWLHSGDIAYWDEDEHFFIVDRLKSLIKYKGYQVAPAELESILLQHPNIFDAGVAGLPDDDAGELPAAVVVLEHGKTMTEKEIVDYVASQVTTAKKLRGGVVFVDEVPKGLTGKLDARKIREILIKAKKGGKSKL
PPC-1+TRAIL kill – compounds killing PPC-1 cancer cells with TRAIL present (potentiator screen, no TRAIL-free arm); PPC-1 cells + TRAIL, ATPLite viability luminescence; cell killing (% activity), % at 4 µM or 5 µM; 220,000 tested, 0.41% active;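 active = cell killing above 50% in the first pass at 4 µM, then a duplicate retest at 5 µM averaging 50% or more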;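 also: plate controls were cells with TRAIL plus DMSO for no effect and medium-only wells lacking cells for full effect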
FLuc act counter – affects firefly luciferase, flagging false hits in luciferase stimulation screens. 200,000 tested, under 10 active. ATPlite luciferase biochemical, luminescence, 10 min; 0 = ATP-free wells, 1 = DMSO control. activation factor at 10 µM. AID 1027;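 active = luciferase activation factor, scaled between plate controls, of at least 2 with compound at 10 µM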
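System: luciferase plus luciferin reagent, cell-free; medium: PBS as buffer for the ATP substrate; dosing: test compounds dosed from 2 mM stocks in 100% DMSO; timing: 10 min post-reagent at room temperature; measured by: luminescence measurement of luciferase light output; evaluation: luciferase activation, seen as luminescence increase over controls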
Numbers without * were called inactive; . = no result given; ! = not active in a repeat. Compounds with a hit are over-represented: about 1.5% of the library has one in this group of screens.

SMILES	C8 TRAIL sens	FLuc inh counter	PPC-1+TRAIL kill	FLuc act counter
CCCn1c(C)cc(C(=O)Cn2nnc3ccccc3c2=O)c1C	31	57*	32	0.4
O=C(N/N=C/c1ccccc1)c1n[nH]c2c1CCCC2	28	75*	41	0.3
Cc1cccc(/C(N)=N/OC(=O)C23CC4CC(CC(C4)C2)C3)c1	0	62*	10	0.4
CNC(=O)c1ccc(NC(=O)Nc2ccccc2)cc1	2	.	.	.
O=C(Nc1ccc(C(=O)O)cc1)/C(=C\C=C\c1ccccc1)NC(=O)c1cccc(Br)c1	0	1	18	1
O=C(c1cc(-c2ccccc2Cl)nc2ccc(Br)cc12)N1CCN(c2ccccn2)CC1	41	.	.	.
CCCC(=O)Nc1ccc(-c2csc(N/N=C\c3ccncc3)n2)cc1	71*	.	15	.
COc1ccccc1C=NN=C(NN=Cc1ccccc1OC)NN=Cc1ccccc1OC	69*	.	.	.
COc1ccc2oc(=N)c(C(=O)Nc3ccccc3)cc2c1	21	64*	17	0.4
C/C(=N\Nc1nc2ccccc2[nH]1)c1ccc2c(c1)OCO2	21	32	4	0.7
CCCn1c(C)cc(C(=O)CN2C(=O)c3ccccc3S2(=O)=O)c1C	58*	.	.	.
COc1ccccc1C(=O)NNC(=O)C(=O)N1CCCCC1	-1	.	.	.
CN(CC(=O)Nc1ccc(Cl)cc1)Cc1cc(=O)n2ccsc2n1	-13	-3	2	1
CCOC(=O)C1=C(c2ccccc2)NC(=O)NC1c1cc(OC)c(O)c([N+](=O)[O-])c1 (centres undefined)	5	.	.	.
COC(=O)c1cc(NC(=O)c2cccs2)ccc1N1CCOCC1	-7	4	.	1
CCCCCCSc1cc(C)nc2ncnn12	8	-1	-14	1
CCc1nc2ccc(C(=O)Nc3ccc(OC)c(OC)c3)cn2c1N(C)Cc1nccs1	3	.	.	.
COc1ccc(Nc2cccc3ccccc23)cc1	56*	.	.	.
O=C(COC(=O)c1cccnc1Cl)c1ccc(Cl)cc1Cl	-12	78*	14	0.2
Fc1ccc(C2=Nc3cccc4cccc(c34)N2)cc1	-2	6	-7	0.9
CC(C)Oc1cccc(C(=O)Nc2ccc(CN3CCOCC3)cc2)c1	9	7	27	0.9
O=C1C=C(Nc2ccc(F)cc2)c2ccccc2C1=O	58*	.	.	.
Brc1csc(/C=N/Nc2nc3ccccc3s2)c1	35	54*	29	0.5
CCOc1ccc(-c2cc(C(=O)N3CCC(C)CC3)c3ccccc3n2)cc1	54*	.	.	.
COc1cc2sc3ccc(C#CC4(O)CCCCC4)cc3c(=O)c2cc1OC	75*	.	.	.
SMILES	C8 TRAIL sens	FLuc inh counter	PPC-1+TRAIL kill	FLuc act counter
O=C(CNC(=O)c1cccs1)c1ccc(Cl)cc1	19	.	.	.
Cc1ccc(NC(=O)CN2CCc3cc4c(cc3C2)OCCCO4)cc1	-11	.	.	.
Cc1ccc(C(=O)N/N=C/c2ccc3c(c2)OCO3)o1	36	69*	15	0.3
CS(=O)(=O)c1cnc2c(-c3ccsc3)cnn2c1N	9	62*	43	0.4
CCOC(=O)c1ccc(Nc2ncnc3ccccc23)cc1	8	-1	-5	1
COc1ccccc1NC(=O)Nc1nnc(-c2ccco2)s1	.	-4	9	1
CCC1(c2ccc(Cl)cc2)NC(=O)N(CC(=O)N2CCN(C(=O)c3ccco3)CC2)C1=O (centres undefined)	3	.	.	.
Cc1ccc(CNC(=O)c2ccc(NC3=NC4CS(=O)(=O)CC4S3)cc2)cc1 (centres undefined)	-19	.	.	.
N#Cc1cccnc1N1CCN(C(=O)c2cccc3c2C(=O)c2ccc(-c4ccc(Cl)c(C(F)(F)F)c4)cc2S3(=O)=O)CC1	8	.	.	.
Cc1cc(C)c(C#N)c(SCc2nnc(-c3ccccc3)o2)n1	69*	-1	72*	1
CCOC(=O)c1sc(NC(=O)c2ccccc2OC)nc1C	61*	62*	28	0.4
O=C(Nc1ccccc1)C1Cc2c(-c3cccc(F)c3)ccnc2O1 (centres undefined)	-8	.	.	.
C=C(C)c1nc(Oc2ccccc2)nc(Oc2ccccc2)n1	55*	.	.	.
COc1ccc(/C=N/n2c(C)nc3ccccc3c2=O)cc1	-2	.	.	.
NC(Cc1ccccc1)c1csc(NC(=O)Nc2ccccc2Oc2ccccc2)n1 (centres undefined)	75*	.	.	.
Cc1ccccc1C(=O)N1CCC2CC1c1cc(-c3ccc(F)cc3)ccc12 (centres undefined)	7	.	.	.
Cc1oc2c(c1C(=O)c1ccc(Cl)cc1)C(=O)C(=O)c1ccccc1-2	94*	-10	14	1.1
O=C(Cc1nc2ccccc2[nH]c1=O)c1ccccc1	42	58*	26	0.4
COc1ccc(OCc2cccc(C(=O)NN)c2)cc1	33	30	26	0.7
NC(Cc1ccc(C(F)(F)F)cc1)c1csc(Nc2nncc3ccccc23)n1 (centres undefined)	69*	.	.	.
COc1ccc(Oc2c(Cl)cnn(-c3ccc(C)cc3)c2=O)cc1	61*	-6	16	1.1
Cc1nnc(NC(=O)c2nc(S(=O)(=O)Cc3ccccc3C)ncc2Cl)s1	97*	.	.	.
CCCCCCCCCCCCS(=O)(=O)CCC(=O)O	-6	.	-13	.
CCNC(=S)N(CCc1cccc(C)c1)Cc1cc2cc(OC)c(OC)cc2[nH]c1=O	-19	-4	9	1
CCc1ccc2nc(N)sc2c1	24	56*	26	0.4
SMILES	C8 TRAIL sens	FLuc inh counter	PPC-1+TRAIL kill	FLuc act counter
Cc1ccc(S(=O)(=O)/N=C2\C=C(Nc3cccc(C(=O)O)c3)C(=O)c3ccccc32)cc1	40	.	.	.
Cc1ccc(C(=O)/C=C/Nc2ccccn2)cc1	82*	.	.	.
Nn1c(SCC(=O)N2CCCc3ccccc32)nnc1-c1ccccc1	-3	-8	8	1.1
CC1=C/C(=C\c2ccc3c(c2)OCO3)C(=O)S1	-13	51*	9	0.5
CCCCCCCCCCCCCCCC(O)C[N+](C)(C)CCO (centres undefined)	92*	.	.	.
Cc1ccc(S(=O)(=O)c2nnn3c2nc(NCCCN2CCCC2=O)c2ccccc23)cc1C	2	.	.	.
CCCCNC(=S)NNC(=O)c1cc(-c2cccnc2)nc2ccccc12	8	.	.	.
Cc1c(C(=O)Nc2cccnc2)oc2ccc(Br)cc12	50*	.	.	.
N#Cc1ccc(/C=C/C(=O)c2ccco2)cc1	-14	10	18	0.9
COc1ccc2oc(C(=O)Nc3nc(C)cs3)c(C)c2c1	60*	.	.	.
O=c1c(O)c(-c2cccs2)oc2ccccc12	-1	-5	12	1.1
O=C(Nc1ccc(N2CCOCC2)c(Cl)c1)c1ccco1	40	59*	14	0.4
COc1ccc(/C(N)=N/OC(=O)c2ccc3ccccc3c2)cc1OC	96*	.	.	.
CN(C)c1ccc(C(=O)C=Cc2ccc([N+](=O)[O-])cc2)cc1	-5	.	.	.
Cc1ccc(C(=O)/C=C/Nc2ccccc2C(N)=O)o1	37	63*	0	0.4
O=C(Cc1ccsc1-c1ccccc1)NO	63*	-4	7	1
Cn1ccc(C(=O)Nc2ccc3c(c2)OCCO3)n1	39	.	.	.
